Source: ChEMBL document CHEMBL3621107, “Ring fusion strategy for synthesis and lead optimization of sulfur-substituted anthra[1,2-c][1,2,5]thiadiazole-6,11-dione derivatives as promising scaffold of antitumor agents” (Eur J Med Chem, 2015)

Key:
Type in all cases: functional
SW-620 = test: Cytotoxicity against human SW620 cells after 48 hrs by SRB assay; details: SW-620, 48 h
Outline: (§1)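 NCI-60 five-dose study run by NCI DTP at 0.01, 0.1, 1, 10 and 100 µM. Percentage growth at each level was plotted against log10 concentration for each line, and GI50, TGI and LC50 were read from the dose-response curves.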

OVCAR-3 = test: Cytotoxicity against human OVCAR3 cells after 48 hrs by SRB assay; details: OVCAR-3, 48 h; for CC50: read-out: LC50 (the source's name)
Outline: (§2)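 Second-stage NCI-60 panel run by the NCI Developmental Therapeutics Program, covering nine tumour subpanels. Five concentrations were tested: 0.01, 0.1, 1, 10 and 100 μM. Percentage growth at each level was plotted against log10 drug concentration. GI50, TGI and LC50 were read from these dose-response curves. Subpanel MID values were divided into the full-panel MID to give selectivity ratios.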

BT-549 = test: Cytotoxicity against human BT549 cells after 48 hrs by SRB assay; details: BT-549, 48 h
Outline: (§3)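 NCI-60 human tumour cell panel screen, second stage, run by the NCI Developmental Therapeutics Program. Compounds were tested at five concentrations (0.01, 0.1, 1, 10 and 100 μM). Percentage growth was plotted against log10 concentration for each cell line. GI50, TGI and LC50 were taken from these dose-response curves.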

[1] = Cytotoxicity against human EKVX cells after 48 hrs by SRB assay; outline: as §3
SNB-75 = test: Cytotoxicity against human SNB75 cells after 48 hrs by SRB assay; details: SNB-75, 48 h; outline: as §1
[2] = Cytotoxicity against human prostate cancer cells assessed as growth inhibition after 48 hrs by SRB assay; details: Cancer cell lines
Outline: (§4)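 Values come from the NCI-60 five-dose panel (0.01–100 µM). The subpanel MID is the mean GI50 over the lines of that tumour subpanel. The selectivity ratio is the full-panel MID divided by the subpanel MID; 3–6 is rated moderate and >6 high.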

PC-3 = test: Cytotoxicity against human PC3 cells after 48 hrs by SRB assay; details: PC-3, 48 h; outline: as §2
SK-MEL-2 = test: Cytotoxicity against human SK-MEL-2 cells after 48 hrs by SRB assay; details: SK-MEL-2, 48 h; outline: as §2
UACC-257 = test: Cytotoxicity against human UACC257 cells after 48 hrs by SRB assay; details: UACC-257, 48 h; outline: as §1
[3] = Cytotoxicity against human leukemia cells assessed as growth inhibition after 48 hrs by SRB assay; details: Leukemia cell; outline: as §4
HCT-116 = test: Cytotoxicity against human HCT116 cells after 48 hrs by SRB assay; details: HCT-116, 48 h; for CC50: read-out: LC50 (the source's name); outline: as §3
NCI-H522 = test: Cytotoxicity against human NCI-H522 cells after 48 hrs by SRB assay; details: NCI-H522, 48 h; outline: as §2
[4] = Cytotoxicity against human CNS cancer cells assessed as growth inhibition after 48 hrs by SRB assay; details: Cancer cell lines
Outline: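 NCI-60 five-dose data (0.01–100 μM) were grouped by tumour subpanel. A subpanel mean (MID) of GI50 was computed for the CNS cancer lines. A selectivity ratio was obtained as full-panel MID divided by subpanel MID: 3–6 counts as moderate, >6 as high.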

OVCAR-5 = test: Cytotoxicity against human OVCAR5 cells after 48 hrs by SRB assay; details: OVCAR-5, 48 h; outline: as §2
CCRF-CEM = test: Cytotoxicity against human CCRF-CEM cells after 48 hrs by SRB assay; outline: as §3
CAKI-1 = test: Cytotoxicity against human Caki1 cells after 48 hrs by SRB assay; details: CAKI-1, 48 h; outline: as §3
MDA-MB-468 = test: Cytotoxicity against human MDA-MB-468 cells after 48 hrs by SRB assay; details: MDA-MB-468, 48 h; outline: as §2
SK-MEL-28 = test: Cytotoxicity against human SK-MEL-28 cells after 48 hrs by SRB assay; details: SK-MEL-28, 48 h; for CC50: read-out: LC50 (the source's name); outline: as §2
A498 = test: Cytotoxicity against human A498 cells after 48 hrs by SRB assay; details: A498, 48 h; outline: as §3
RPMI-8226 = test: Cytotoxicity against human RPMI8226 cells after 48 hrs by SRB assay; details: RPMI-8226, 48 h; outline: as §2
HL-60(TB) = test: Cytotoxicity against human HL-60(TB) cells after 48 hrs by SRB assay; details: HL-60, 48 h
Outline: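 NCI Developmental Therapeutics Program 60-cell-line screen, second stage: cells exposed to five concentrations (0.01, 0.1, 1, 10 and 100 μM). Growth is plotted against log10 concentration for each line, and GI50, TGI and LC50 are read from the dose-response curves.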

SNB-19 = test: Cytotoxicity against human SNB19 cells after 48 hrs by SRB assay; details: SNB-19, 48 h; outline: as §2
U-251 = test: Cytotoxicity against human U251 cells after 48 hrs by SRB assay; details: U-251, 48 h; outline: as §1
NCI-H322M = test: Cytotoxicity against human NCI-H322M cells after 48 hrs by SRB assay; outline: as §2
HCT-15 = test: Cytotoxicity against human HCT15 cells after 48 hrs by SRB assay; details: HCT-15, 48 h; outline: as §3
[5] = Cytotoxicity against human renal cancer cells assessed as growth inhibition after 48 hrs by SRB assay; details: Cancer cell lines; outline: as §4
NCI-H23 = test: Cytotoxicity against human NCI-H23 cells after 48 hrs by SRB assay; details: NCI-H23, 48 h; outline: as §2
NCI-H226 = test: Cytotoxicity against human NCI-H226 cells after 48 hrs by SRB assay; details: NCI-H226, 48 h; outline: as §2

O=C1c2ccccc2C(=O)c2c1cc(Sc1ccccc1Br)c1nsnc21
GI50 (SW-620): 23.6 µM | LC50 (50% lethal concentration) (SW-620): > 50 µM | TGI (SW-620): > 50 µM | GI50 (OVCAR-3): 10.2 µM | TGI (OVCAR-3): 22.8 µM | CC50 (OVCAR-3): > 50 µM | GI50 (BT-549): 20.5 µM | LC50 (BT-549): > 50 µM | TGI (BT-549): > 50 µM | GI50 [1]: > 50 µM | LC50 [1]: > 50 µM | TGI [1]: > 50 µM | GI50 (SNB-75): 14.9 µM | LC50 (concentration killing 50% of cells) (SNB-75): > 50 µM | TGI (SNB-75): > 50 µM | GI50 [2]: 18.2 µM | GI50 (PC-3): 14.8 µM | LC50 (concentration killing 50% of cells) (PC-3): > 50 µM | TGI (PC-3): > 50 µM | GI50 (SK-MEL-2): 13.8 µM | LC50 (SK-MEL-2): > 50 µM | TGI (SK-MEL-2): 34.1 µM | GI50 (UACC-257): 8.56 µM | LC50 (UACC-257): > 50 µM | TGI (UACC-257): 20.9 µM | GI50 [3]: 12.8 µM | GI50 (HCT-116): 7.87 µM | TGI (HCT-116): 19.9 µM | CC50 (HCT-116): > 50 µM | GI50 (NCI-H522): 14.9 µM | LC50 (concentration giving 50% net cell kill) (NCI-H522): > 50 µM | TGI (NCI-H522): > 50 µM | GI50 [4]: 21.8 µM | GI50 (OVCAR-5): 3.44 µM | LC50 (OVCAR-5): > 50 µM | TGI (OVCAR-5): > 50 µM | GI50 (CCRF-CEM): 4.88 µM | LC50 (CCRF-CEM): > 50 µM | TGI (CCRF-CEM): > 50 µM | GI50 (CAKI-1): 17.2 µM | LC50 (concentration causing 50% net cell kill) (CAKI-1): > 50 µM | TGI (CAKI-1): > 50 µM | GI50 (MDA-MB-468): 0.95 µM | LC50 (MDA-MB-468): 4.2 µM | TGI (MDA-MB-468): 2 µM | GI50 (SK-MEL-28): 20.9 µM | TGI (SK-MEL-28): > 50 µM | CC50 (SK-MEL-28): > 50 µM | GI50 (A498): 10.7 µM | LC50 (concentration killing 50% of cells) (A498): > 50 µM | TGI (A498): > 50 µM | GI50 (RPMI-8226): 11.3 µM | LC50 (RPMI-8226): > 50 µM | TGI (RPMI-8226): > 50 µM | GI50 (HL-60(TB)): 17.8 µM | LC50 (HL-60(TB)): > 50 µM | TGI (HL-60(TB)): > 50 µM | GI50 (SNB-19): 32.2 µM | LC50 (SNB-19): > 50 µM | TGI (SNB-19): > 50 µM | GI50 (U-251): 10.9 µM | LC50 (U-251): > 50 µM | TGI (U-251): 31.7 µM | GI50 (NCI-H322M): > 50 µM | LC50 (concentration causing 50% net cell kill) (NCI-H322M): > 50 µM | TGI (NCI-H322M): > 50 µM | GI50 (HCT-15): 12.3 µM | LC50 (HCT-15): > 50 µM | TGI (HCT-15): > 50 µM | GI50 [5]: 14.5 µM | GI50 (NCI-H23): 13.5 µM | LC50 (NCI-H23): > 50 µM | TGI (NCI-H23): > 50 µM | GI50 (NCI-H226): 19.4 µM | LC50 (concentration killing 50% of starting cells) (NCI-H226): > 50 µM | TGI (NCI-H226): > 50 µM

O=C1c2ccccc2C(=O)c2c1cc(Sc1cccc(Cl)c1)c1nsnc21
GI50 (SW-620): 2.29 µM | LC50 (50% lethal concentration) (SW-620): 28.3 µM | TGI (SW-620): 5.21 µM | GI50 (OVCAR-3): 0.45 µM | TGI (OVCAR-3): 1.74 µM | CC50 (OVCAR-3): 6.5 µM | GI50 (BT-549): 3.27 µM | LC50 (BT-549): 40.3 µM | TGI (BT-549): 15.1 µM | GI50 [1]: 16 µM | LC50 [1]: 55 µM | TGI [1]: 29.7 µM | GI50 (SNB-75): 1.99 µM | LC50 (concentration killing 50% of cells) (SNB-75): 23.7 µM | TGI (SNB-75): 6.23 µM | GI50 [2]: 2.27 µM | GI50 (PC-3): 2.27 µM | LC50 (concentration killing 50% of cells) (PC-3): 69.9 µM | TGI (PC-3): 11.8 µM | GI50 (SK-MEL-2): 2.34 µM | LC50 (SK-MEL-2): 9.87 µM | TGI (SK-MEL-2): 4.81 µM | GI50 (UACC-257): 1.52 µM | LC50 (UACC-257): 6.54 µM | TGI (UACC-257): 3.15 µM | GI50 [3]: 1.59 µM | GI50 (HCT-116): 0.44 µM | TGI (HCT-116): 2.66 µM | CC50 (HCT-116): 16.3 µM | GI50 (NCI-H522): 1.84 µM | LC50 (concentration giving 50% net cell kill) (NCI-H522): 9.91 µM | TGI (NCI-H522): 4.26 µM | GI50 [4]: 4.47 µM | GI50 (OVCAR-5): 2.74 µM | LC50 (OVCAR-5): 68.2 µM | TGI (OVCAR-5): 6.08 µM | GI50 (CCRF-CEM): 0.56 µM | LC50 (CCRF-CEM): > 100 µM | TGI (CCRF-CEM): 6.26 µM | GI50 (CAKI-1): 2.67 µM | LC50 (concentration causing 50% net cell kill) (CAKI-1): > 100 µM | TGI (CAKI-1): 9.15 µM | GI50 (MDA-MB-468): 0.95 µM | LC50 (MDA-MB-468): 5.1 µM | TGI (MDA-MB-468): 2.23 µM | GI50 (SK-MEL-28): 1.93 µM | TGI (SK-MEL-28): 4.19 µM | CC50 (SK-MEL-28): 9.09 µM | GI50 (A498): 13 µM | LC50 (concentration killing 50% of cells) (A498): 6.54 µM | TGI (A498): 29.2 µM | GI50 (RPMI-8226): 1.42 µM | LC50 (RPMI-8226): > 100 µM | TGI (RPMI-8226): 6.32 µM | GI50 (HL-60(TB)): 2.51 µM | LC50 (HL-60(TB)): > 100 µM | TGI (HL-60(TB)): 6.71 µM | GI50 (SNB-19): 8.64 µM | LC50 (SNB-19): 47.1 µM | TGI (SNB-19): 21.2 µM | GI50 (U-251): 1.7 µM | LC50 (U-251): 9.39 µM | TGI (U-251): 4 µM | GI50 (NCI-H322M): 18.6 µM | LC50 (concentration causing 50% net cell kill) (NCI-H322M): 61.9 µM | TGI (NCI-H322M): 33.9 µM | GI50 (HCT-15): 2.71 µM | LC50 (HCT-15): 47.1 µM | TGI (HCT-15): 11.3 µM | GI50 [5]: 3.81 µM | GI50 (NCI-H23): 1 µM | LC50 (NCI-H23): 22.8 µM | TGI (NCI-H23): 3.58 µM | GI50 (NCI-H226): 2.39 µM | LC50 (concentration killing 50% of starting cells) (NCI-H226): 57.5 µM | TGI (NCI-H226): 6.06 µM
